For one data set, the system named is 786-O cell line. Conditions: in vitro, cancer cell lines; cited from earlier work.
Data set [1] is described as follows: Patient population pharmacokinetic model. It counts as in vivo, human. Put shortly: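 Phase 1 3+3 dose-escalation patients. Single oral dose on day 1, 1-week washout, then QD, 3-weeks-on/1-week-off, or QW. Plasma sampled intensively in cycle 1 and pre-dose in later cycles. Assayed by LC–MS/MS (LLOQ 0.5 ng/mL). Two-compartment nonlinear mixed-effects model with first-order absorption, exponential IIV and proportional residual error, fitted in NONMEM.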

A short description of data set [2]: Unbound fraction in humans. Conditions: human, plasma. The data set is classed as in vitro ADME.
The subject of data set [3] is 786-O human renal cell adenocarcinoma (RCC) xenografts. The data set can be described thus: Integrated PK–PD–efficacy model, tumor volume in 786-O xenograft mice. Conditions: 786-O xenografts. It counts as in vivo. The gist of the method:
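Female beige nude XID mice bearing subcutaneous 786-O tumour fragments. Grouped at 100–300 mm3 (mean 181 mm3). Dosed PO QD for 17 days in MCT (0.5% methylcellulose, 0.2% Tween 80), vehicle or 0.008–11 mg/kg, n = 6. Caliper volumes taken pre-dose and at 72–408 h. Inhibition predicted from mouse PK and PK–PD models. All groups fitted simultaneously to growth/shrinkage model with sigmoid Ks.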

The test system of another data set is pAkt (serine 473). It counts as in vivo, mice.
Another data set deals with advanced solid tumors. The data set is classed as in vivo, human. The gist of the method:
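Phase 1 dose-escalation patients with advanced solid tumours or NHL, oral 2–200 mg (QD, 3-weeks-on/1-week-off, or QW). Lesions imaged by CT or MRI at baseline, after cycles 1 and 2, then every two cycles. Tumour size linked to predicted %pAkt inhibition via growth/shrinkage model with sigmoid Ks. Individual PK and dosing records used, with individual or typical IC50. All doses fitted simultaneously.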

In data set [4] the test system is pAkt. Conditions: patients, doses ≥ 16 mg; cited from earlier work.
A short description of another data set: Unbound fraction in mice. It counts as in vitro ADME. As to conditions: mouse, plasma.
The test system of data set [5] is pAkt. It counts as in vivo, human. Conditions: patients. The gist of the method:
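Blood drawn pre-dose and 1, 3, 8 and 24 h post-dose on day 1 from phase 1 patients (n = 37). pAkt in platelet-rich plasma measured by MSD assay and expressed as % of baseline. Concentrations predicted from individual population-PK parameters. Indirect response model (inhibition of pAkt formation) fitted, with Imax and γ1 fixed at 1, proportional error and IIV on IC50.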

Data set [6] is described as follows: Mouse pharmacokinetic model. The data set is classed as in vivo, mice. Put shortly:
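Mean plasma concentration–time data from nude mice given single oral 1, 5 or 10 mg/kg (n = 27 per dose), taken from earlier work. Sampling pre-dose and at 0.083–24 h. Linear one-compartment model with first-order oral absorption fitted simultaneously across doses to estimate ka, CL/F and V/F, with RSE%.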

The test system of another data set is Gli mRNA. Conditions: preclinical models of the hedgehog pathway; cited from earlier work.
Where [7] appears, read: nude mice, single PO 1, 5 and 10 mg/kg, one-compartment model.

Read-outs that look alike come from different tables or passages of the source.

For the compound `Cc1c(CN2CCN(C(=O)[C@H](C)O)CC2)sc2c(N3CCOCC3)nc(-c3cnc(N)nc3)nc12` [apitolisib], the “responsiveness of 786-O cell line compared with other tumor types such as MCF-7” value with 786-O cell line was “less responsive”. For the same compound, the k el was 2.78e-05 s⁻¹ in data set [1] (human, plasma, oral) and 8.33e-05 s⁻¹ in [6] (nude, mouse, plasma, oral). In addition, the apparent clearance (CL/F) in data set [1] (human, plasma, po) was 5.07 mL/min/kg. Also, in data set [1] (patients, assuming reference body weight of 70 kg), the “body-weight-normalized apparent volume of the central compartment (V1/F)” value came out at 3.01 L/kg. Moreover, in data set [1] (patients, n = 146, oral dosing), the “absorption lagged time estimate (RSE%)” value is given as 0.465 (0.43%) h. For the same compound, in [1] (patients, n = 146, oral dosing), the “absorption rate constant (ka), population typical value (RSE%)” value was 3.35 (16.8%) h^−1. For the same compound, in [1] (patients, n = 146, oral dosing), the “apparent intercompartmental clearance (CLd/F), population typical value (RSE%)” value is 5.93 (8.53%) L/h. In addition, the “apparent oral clearance (CL/F), population typical value (RSE%)” value in [1] (patients, n = 146, oral dosing, two-compartment model) is 21.3 (4.28%) L/h. In addition, the unbound share (fraction unbound) in data set [2] was 0.388; in the data set “Unbound fraction in mice”, 0.294. In addition, the “Kmax (maximum value of tumor shrinkage rate constant Ks)” value in data set [3] was 0.0194 h⁻¹; in the data set on advanced solid tumors (patients with advanced solid tumors) it was 0.0142 1/week. Besides, the “Kg (net tumor growth rate constant)” value is 0.0057 h⁻¹ in data set [3] (QD PO 17 days, 0.008–11 mg/kg) and 0.0097 1/week in the data set with advanced solid tumors (patients with advanced solid tumors, 2–200 mg). Further, the “KI50 (I where Ks is 50% of Kmax)” value in data set [3] (pAkt in tumor tissue) was found to be 67.2 %pAKT inhibition; in the data set with advanced solid tumors (patients, pAkt in surrogate plasma) it was 58.0 %pAKT inhibition. Besides, the “constant pAkt inhibition necessary to achieve tumor stasis (Ks = Kg)” value in data set [3] (tumor tissue pAkt) amounted to 61%; in the data set on advanced solid tumors (patients, platelet-rich plasma pAkt), 65%. In the data set with pAkt (serine 473) (786-O tumor-bearing mice, single oral 0.3 mg/kg), the “pAkt reduction in tumor” value is given as “very weak”. Also, the “duration of sustained pAkt suppression in tumor” value in the data set with pAkt (serine 473) (786-O tumor-bearing mice, single oral 3 mg/kg) is given as 6 h; in the data set with pAkt (serine 473) (786-O tumor-bearing mice, single oral 10 mg/kg) it was 12 h. Besides, in the data set with pAkt (serine 473) (786-O tumor-bearing mice, single oral 0.3, 3 and 10 mg/kg), the “effect on pAkt in tumors across doses” value is “dose-dependent decrease”. For the same compound, the “kin (rate of biomarker production)” value with pAkt (serine 473) (786-O xenograft mice, tumor tissue pAkt) is given as 88,698 %/h; with pAkt [5] (platelet-rich plasma pAkt), 88,699 %/h. For the same compound, the “Imax (maximum inhibition of %pAkt)” value with pAkt (serine 473) (786-O xenograft mice, fixed in model) was 1 (fix); in the data set with pAkt [5] (fixed in model) it was 1 (fix). For the same compound, the “kout (first-order rate constant describing biomarker loss)” value with pAkt (serine 473) (786-O xenograft mice, kout = kin/%pAkt(0), baseline 100%) turned out to be 886.98 h⁻¹; in the data set on pAkt [5] (kout = kin/%pAkt(0), baseline 100%), 886.99 h⁻¹. For the same compound, the “reduction in platelet-rich plasma PD markers, including pAkt” value in the data set on pAkt [4] is not below 90%. In addition, the “effect on pAkt in plasma with increasing doses” value in the data set with pAkt [5] (platelet-rich plasma, 2–70 mg) was “dose-dependent decrease”. The “peak suppression of the platelet pAkt” value with pAkt [5] (platelet-rich plasma, doses ≥ 12 mg) is 90%. In addition, the “linearity of pharmacokinetics over the range of doses tested” value in data set [6] (mice, PO 1, 5 and 10 mg/kg) was “linear”. In addition, in data set [6] (setting [7]), the “absorption rate constant (ka), estimate (RSE%)” value is 1.1 (36.4%) h^−1. Moreover, the “apparent volume of distribution after oral dosing (V/F), estimate (RSE%)” value in data set [6] (setting [7]) was 1.13 (17.3%) L/kg.

Regarding `CS(=O)(=O)c1ccc(C(=O)Nc2ccc(Cl)c(-c3ccccn3)c2)c(Cl)c1` [vismodegib], the “minimum Gli mRNA inhibition needed for tumor growth inhibition” value in the data set with Gli mRNA is approximately 50%.

These data come from article PMC11315854 (Drugs in R&D, 2024).
